Test results: ChEMBL document CHEMBL5696442, “Discovery of type II inhibitors of TGFβ-activated kinase 1 (TAK1) and mitogen-activated protein kinase kinase kinase kinase 2 (MAP4K2)” (J Med Chem, 2015)
Active and inactive are the calls of the source. The calls are words filed in the database; no cut-off is given here.

How the values were obtained:
[1] = target: Epidermal growth factor receptor (Homo sapiens) (UniProt P00533); experiment: Inhibition of EGFR ACT labeling site harbouring ITDFGLAKLLGAEEK in human A-375 cells at 0.5 uM by KiNativ Profiling analysis relative to control; type: cell-based
[2] = target: Tyrosine-protein kinase CSK (Homo sapiens, UniProt P41240); experiment: Inhibition of CSK ACT labeling site harbouring VSDFGLTKEASSTQDTGK in human A-375 cells at 0.5 uM by KiNativ Profiling analysis relative to control; type: cell-based
Chain of Tyrosine-protein kinase CSK (P41240 2-450 limits assumed): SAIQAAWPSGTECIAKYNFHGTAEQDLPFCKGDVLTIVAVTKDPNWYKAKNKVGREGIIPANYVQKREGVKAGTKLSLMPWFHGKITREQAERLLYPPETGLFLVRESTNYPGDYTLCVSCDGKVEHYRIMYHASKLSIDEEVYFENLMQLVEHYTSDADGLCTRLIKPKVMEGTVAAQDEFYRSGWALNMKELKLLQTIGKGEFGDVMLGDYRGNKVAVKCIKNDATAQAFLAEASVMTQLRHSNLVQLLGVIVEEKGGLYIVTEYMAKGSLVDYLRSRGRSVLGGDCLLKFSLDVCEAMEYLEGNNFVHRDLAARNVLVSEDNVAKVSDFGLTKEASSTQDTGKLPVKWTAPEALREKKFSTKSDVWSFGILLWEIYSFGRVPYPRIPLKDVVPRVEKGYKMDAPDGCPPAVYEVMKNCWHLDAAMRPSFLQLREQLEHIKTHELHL

[3] = target: Ribosomal protein S6 kinase alpha-1 (Homo sapiens) (UniProt Q15418); experiment: Inhibition of N-terminal RPS6KA1 kinase domain 1 (unknown origin) at 10 uM by Ambit Kinomescan binding assay
Chain of Ribosomal protein S6 kinase alpha-1 (Homo sapiens) (Q15418 whole entry, the tested form may be a part, canonical isoform): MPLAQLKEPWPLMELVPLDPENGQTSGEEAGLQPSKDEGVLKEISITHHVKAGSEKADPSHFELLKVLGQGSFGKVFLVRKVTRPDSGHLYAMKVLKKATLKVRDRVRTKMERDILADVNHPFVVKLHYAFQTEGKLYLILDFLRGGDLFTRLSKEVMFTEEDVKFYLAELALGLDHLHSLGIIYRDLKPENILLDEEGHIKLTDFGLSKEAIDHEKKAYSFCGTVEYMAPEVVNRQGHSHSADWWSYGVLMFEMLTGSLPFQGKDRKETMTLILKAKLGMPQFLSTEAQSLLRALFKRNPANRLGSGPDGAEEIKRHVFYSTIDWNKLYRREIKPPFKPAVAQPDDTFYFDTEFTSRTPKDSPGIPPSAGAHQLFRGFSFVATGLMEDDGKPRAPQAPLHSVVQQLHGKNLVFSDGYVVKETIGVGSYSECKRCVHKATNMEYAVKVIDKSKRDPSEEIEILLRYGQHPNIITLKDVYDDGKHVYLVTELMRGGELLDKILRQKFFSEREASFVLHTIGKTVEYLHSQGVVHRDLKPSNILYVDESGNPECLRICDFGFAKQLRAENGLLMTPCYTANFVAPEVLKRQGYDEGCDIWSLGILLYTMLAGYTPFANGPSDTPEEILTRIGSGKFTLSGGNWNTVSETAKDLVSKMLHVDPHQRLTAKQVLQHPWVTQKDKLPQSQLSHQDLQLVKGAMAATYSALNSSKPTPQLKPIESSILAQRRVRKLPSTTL

[4] = target: Casein kinase I isoform gamma-1 (Homo sapiens) (UniProt Q9HCP0); experiment: Inhibition of CSNK1G1 (unknown origin) at 10 uM by Ambit Kinomescan binding assay
Chain of Casein kinase I isoform gamma-1 (Homo sapiens) (Q9HCP0 whole entry, looked up, canonical isoform): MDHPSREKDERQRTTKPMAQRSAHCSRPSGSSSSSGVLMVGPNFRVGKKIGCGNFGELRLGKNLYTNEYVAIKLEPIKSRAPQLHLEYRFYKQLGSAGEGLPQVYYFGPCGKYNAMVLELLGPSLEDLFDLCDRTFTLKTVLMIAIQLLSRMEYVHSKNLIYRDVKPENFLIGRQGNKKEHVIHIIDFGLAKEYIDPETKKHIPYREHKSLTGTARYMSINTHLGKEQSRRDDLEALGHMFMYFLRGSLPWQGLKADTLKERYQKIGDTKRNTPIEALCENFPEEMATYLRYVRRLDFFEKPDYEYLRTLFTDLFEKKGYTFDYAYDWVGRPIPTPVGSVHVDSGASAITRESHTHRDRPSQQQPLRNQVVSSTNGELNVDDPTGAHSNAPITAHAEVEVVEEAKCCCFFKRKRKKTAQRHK

[5] = target: Casein kinase II subunit alpha' (Homo sapiens) (UniProt P19784); experiment: Inhibition of CSNK2A2 (unknown origin) at 10 uM by Ambit Kinomescan binding assay
Chain of Casein kinase II subunit alpha' (Homo sapiens) (P19784 whole entry, looked up): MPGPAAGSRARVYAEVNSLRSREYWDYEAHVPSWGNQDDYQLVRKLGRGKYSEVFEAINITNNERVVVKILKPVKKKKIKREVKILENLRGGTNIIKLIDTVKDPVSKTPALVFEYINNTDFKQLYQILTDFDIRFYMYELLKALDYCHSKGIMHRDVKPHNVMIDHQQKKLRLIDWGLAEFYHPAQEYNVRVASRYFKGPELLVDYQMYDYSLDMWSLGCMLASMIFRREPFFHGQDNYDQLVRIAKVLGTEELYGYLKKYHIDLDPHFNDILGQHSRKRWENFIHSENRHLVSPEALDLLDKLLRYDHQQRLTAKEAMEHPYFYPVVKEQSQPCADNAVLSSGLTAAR

[6] = target: Serine/threonine-protein kinase 38-like (Homo sapiens) (UniProt Q9Y2H1); experiment: Inhibition of NDR2 (unknown origin) at 10 uM by Ambit Kinomescan binding assay relative to control
[7] = test system: Proto-oncogene tyrosine-protein kinase receptor Ret (Homo sapiens), P07949 [V804M]; experiment: Inhibition of RET V804M mutant (unknown origin) at 10 uM by Ambit Kinomescan binding assay relative to control; values are per cent of control
Chain of Proto-oncogene tyrosine-protein kinase receptor Ret (Homo sapiens), P07949 [V804M] (P07949 whole entry V804M): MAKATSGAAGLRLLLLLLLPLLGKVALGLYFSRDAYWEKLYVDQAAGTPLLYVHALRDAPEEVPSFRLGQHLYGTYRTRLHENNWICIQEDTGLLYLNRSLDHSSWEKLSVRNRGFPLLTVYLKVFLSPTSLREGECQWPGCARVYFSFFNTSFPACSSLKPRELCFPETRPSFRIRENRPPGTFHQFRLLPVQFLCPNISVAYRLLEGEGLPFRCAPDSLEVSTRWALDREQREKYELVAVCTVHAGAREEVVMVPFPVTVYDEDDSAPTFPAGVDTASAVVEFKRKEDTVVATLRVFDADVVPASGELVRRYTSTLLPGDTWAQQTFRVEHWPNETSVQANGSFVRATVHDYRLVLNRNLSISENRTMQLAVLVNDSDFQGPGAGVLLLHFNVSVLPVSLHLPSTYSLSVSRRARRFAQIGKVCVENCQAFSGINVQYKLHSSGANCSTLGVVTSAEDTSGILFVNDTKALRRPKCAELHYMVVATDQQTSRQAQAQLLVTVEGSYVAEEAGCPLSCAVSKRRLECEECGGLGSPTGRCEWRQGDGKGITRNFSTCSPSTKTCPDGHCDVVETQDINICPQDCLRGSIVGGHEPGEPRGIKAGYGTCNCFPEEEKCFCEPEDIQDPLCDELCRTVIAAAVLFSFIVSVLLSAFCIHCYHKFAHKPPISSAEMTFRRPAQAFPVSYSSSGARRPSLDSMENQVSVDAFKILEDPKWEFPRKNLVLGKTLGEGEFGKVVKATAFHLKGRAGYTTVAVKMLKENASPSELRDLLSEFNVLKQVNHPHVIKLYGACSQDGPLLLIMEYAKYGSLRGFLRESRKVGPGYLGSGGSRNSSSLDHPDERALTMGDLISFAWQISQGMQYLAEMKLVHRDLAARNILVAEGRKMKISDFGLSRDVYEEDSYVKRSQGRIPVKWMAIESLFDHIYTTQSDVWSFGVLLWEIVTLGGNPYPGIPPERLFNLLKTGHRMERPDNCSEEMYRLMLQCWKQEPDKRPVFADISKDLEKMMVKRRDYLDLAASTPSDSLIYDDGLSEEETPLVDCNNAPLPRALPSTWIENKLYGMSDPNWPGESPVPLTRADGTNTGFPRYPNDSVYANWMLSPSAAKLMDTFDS

[8] = target: Serine/threonine-protein kinase Nek2 (Homo sapiens) (UniProt P51955); experiment: Inhibition of NEK2 (unknown origin) at 1 uM by Ambit Kinomescan binding assay relative to control; values are per cent of control
[9] = target: T1, Serine/threonine-protein kinase TAO3 (Homo sapiens) (UniProt Q9H2K8); experiment: Inhibition of TAOK3 (unknown origin) at 1 uM by Ambit Kinomescan binding assay relative to control; values are per cent of control
T1 sequence (whole entry): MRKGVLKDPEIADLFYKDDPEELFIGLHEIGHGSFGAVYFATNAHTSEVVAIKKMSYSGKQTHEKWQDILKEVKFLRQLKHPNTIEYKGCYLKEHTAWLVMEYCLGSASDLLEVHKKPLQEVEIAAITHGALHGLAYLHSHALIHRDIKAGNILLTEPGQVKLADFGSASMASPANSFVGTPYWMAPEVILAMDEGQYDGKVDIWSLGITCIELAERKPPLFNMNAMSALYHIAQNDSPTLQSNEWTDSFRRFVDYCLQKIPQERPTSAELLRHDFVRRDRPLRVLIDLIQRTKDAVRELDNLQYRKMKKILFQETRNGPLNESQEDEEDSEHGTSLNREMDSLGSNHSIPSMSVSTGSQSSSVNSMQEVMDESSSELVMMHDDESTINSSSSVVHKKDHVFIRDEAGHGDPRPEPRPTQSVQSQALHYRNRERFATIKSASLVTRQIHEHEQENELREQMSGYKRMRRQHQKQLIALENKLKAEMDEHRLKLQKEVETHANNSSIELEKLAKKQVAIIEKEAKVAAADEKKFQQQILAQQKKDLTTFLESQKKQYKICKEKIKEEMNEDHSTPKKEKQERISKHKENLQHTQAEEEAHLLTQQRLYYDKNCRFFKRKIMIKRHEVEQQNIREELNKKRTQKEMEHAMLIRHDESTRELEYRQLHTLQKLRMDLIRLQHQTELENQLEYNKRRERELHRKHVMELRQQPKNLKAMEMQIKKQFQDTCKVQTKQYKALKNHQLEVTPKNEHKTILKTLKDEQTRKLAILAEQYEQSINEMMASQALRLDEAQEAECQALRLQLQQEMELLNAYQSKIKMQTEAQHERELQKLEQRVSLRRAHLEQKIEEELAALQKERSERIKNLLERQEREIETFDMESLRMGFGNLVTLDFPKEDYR

[10] = target: Ribosomal protein S6 kinase alpha-2 (Homo sapiens) (UniProt Q15349); experiment: Inhibition of RSK3 domain1 Lys2 labeling site in human A-375 cells at 5 uM by KiNativ Profiling analysis relative to control; type: cell-based
Chain of Ribosomal protein S6 kinase alpha-2 (Homo sapiens) (Q15349 whole entry, the tested form may be a part): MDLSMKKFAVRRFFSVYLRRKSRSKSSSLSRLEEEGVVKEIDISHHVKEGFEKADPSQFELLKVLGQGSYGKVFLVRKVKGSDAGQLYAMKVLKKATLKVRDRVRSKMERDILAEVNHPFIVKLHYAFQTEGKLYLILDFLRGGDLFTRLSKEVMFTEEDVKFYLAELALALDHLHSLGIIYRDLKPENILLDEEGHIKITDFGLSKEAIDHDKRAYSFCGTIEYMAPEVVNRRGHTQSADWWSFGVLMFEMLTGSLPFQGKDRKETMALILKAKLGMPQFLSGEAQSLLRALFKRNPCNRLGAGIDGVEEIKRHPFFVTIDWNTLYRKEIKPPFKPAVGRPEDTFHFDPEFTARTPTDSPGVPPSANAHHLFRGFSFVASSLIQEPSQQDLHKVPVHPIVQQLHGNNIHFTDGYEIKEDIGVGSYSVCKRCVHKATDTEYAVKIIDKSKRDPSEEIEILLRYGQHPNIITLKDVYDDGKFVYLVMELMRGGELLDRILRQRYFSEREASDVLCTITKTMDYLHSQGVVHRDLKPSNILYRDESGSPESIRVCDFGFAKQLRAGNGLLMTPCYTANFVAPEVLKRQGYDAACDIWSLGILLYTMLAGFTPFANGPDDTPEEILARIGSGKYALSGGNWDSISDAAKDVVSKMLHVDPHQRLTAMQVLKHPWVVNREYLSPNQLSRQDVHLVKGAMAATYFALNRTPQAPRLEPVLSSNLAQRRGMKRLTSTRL
Summary of the method: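 Live A375 melanoma cells treated with compound at 5 or 0.5 μM, then lysed. Lysate kinases were labeled with a lysine-reactive ATP or ADP-biotin probe. Inhibition was read as protection of labeling sites from the probe.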

[11] = target: 5'-AMP-activated protein kinase catalytic subunit alpha-1 (Homo sapiens) (UniProt Q13131); experiment: Inhibition of AMPKa1 Lys2 labeling site in human A-375 cells at 0.05 uM by KiNativ Profiling analysis relative to control; type: cell-based
Chain of 5'-AMP-activated protein kinase catalytic subunit alpha-1 (Homo sapiens) (Q13131 whole entry, looked up): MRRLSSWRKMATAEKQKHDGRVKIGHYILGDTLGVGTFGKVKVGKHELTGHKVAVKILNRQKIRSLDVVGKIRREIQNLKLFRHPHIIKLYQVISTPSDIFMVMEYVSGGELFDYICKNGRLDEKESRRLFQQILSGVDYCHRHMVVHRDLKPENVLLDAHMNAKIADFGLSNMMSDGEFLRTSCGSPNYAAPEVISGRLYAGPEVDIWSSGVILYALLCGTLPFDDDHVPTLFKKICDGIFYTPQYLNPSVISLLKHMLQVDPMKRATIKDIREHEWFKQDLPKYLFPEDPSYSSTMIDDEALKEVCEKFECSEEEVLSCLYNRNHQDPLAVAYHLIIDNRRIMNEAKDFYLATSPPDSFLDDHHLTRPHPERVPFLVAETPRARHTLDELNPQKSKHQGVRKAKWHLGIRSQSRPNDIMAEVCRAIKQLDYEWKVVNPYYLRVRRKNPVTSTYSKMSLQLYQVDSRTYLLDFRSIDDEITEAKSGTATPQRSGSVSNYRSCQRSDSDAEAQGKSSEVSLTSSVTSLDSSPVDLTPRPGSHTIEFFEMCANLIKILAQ

[12] = target: T2, Phosphatidylinositol 5-phosphate 4-kinase type-2 gamma (Homo sapiens) (UniProt Q8TBX8); experiment: Inhibition of PIP5K2C (unknown origin) at 1 uM by Ambit Kinomescan binding assay relative to control; values are per cent of control
T2 sequence (whole entry): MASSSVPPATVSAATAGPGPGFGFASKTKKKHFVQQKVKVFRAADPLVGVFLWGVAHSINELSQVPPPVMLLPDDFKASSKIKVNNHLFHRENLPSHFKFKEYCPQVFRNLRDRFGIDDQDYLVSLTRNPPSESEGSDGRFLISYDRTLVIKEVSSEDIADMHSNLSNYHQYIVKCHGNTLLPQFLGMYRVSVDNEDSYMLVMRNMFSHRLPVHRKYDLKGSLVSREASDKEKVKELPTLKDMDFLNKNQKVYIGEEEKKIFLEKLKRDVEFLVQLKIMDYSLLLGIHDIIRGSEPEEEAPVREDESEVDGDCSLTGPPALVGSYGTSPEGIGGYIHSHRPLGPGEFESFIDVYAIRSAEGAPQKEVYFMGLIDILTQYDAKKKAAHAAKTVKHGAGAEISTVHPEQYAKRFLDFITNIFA

[13] = target: Putative phosphatidylinositol 4-kinase alpha-like protein P2 (Homo sapiens) (UniProt A4QPH2); experiment: Inhibition of PI4KAP2 ATP labeling site in human Huh-7 cells at 1 uM by KiNativ Profiling analysis relative to control; type: cell-based
Chain of Putative phosphatidylinositol 4-kinase alpha-like protein P2 (Homo sapiens) (A4QPH2 whole entry): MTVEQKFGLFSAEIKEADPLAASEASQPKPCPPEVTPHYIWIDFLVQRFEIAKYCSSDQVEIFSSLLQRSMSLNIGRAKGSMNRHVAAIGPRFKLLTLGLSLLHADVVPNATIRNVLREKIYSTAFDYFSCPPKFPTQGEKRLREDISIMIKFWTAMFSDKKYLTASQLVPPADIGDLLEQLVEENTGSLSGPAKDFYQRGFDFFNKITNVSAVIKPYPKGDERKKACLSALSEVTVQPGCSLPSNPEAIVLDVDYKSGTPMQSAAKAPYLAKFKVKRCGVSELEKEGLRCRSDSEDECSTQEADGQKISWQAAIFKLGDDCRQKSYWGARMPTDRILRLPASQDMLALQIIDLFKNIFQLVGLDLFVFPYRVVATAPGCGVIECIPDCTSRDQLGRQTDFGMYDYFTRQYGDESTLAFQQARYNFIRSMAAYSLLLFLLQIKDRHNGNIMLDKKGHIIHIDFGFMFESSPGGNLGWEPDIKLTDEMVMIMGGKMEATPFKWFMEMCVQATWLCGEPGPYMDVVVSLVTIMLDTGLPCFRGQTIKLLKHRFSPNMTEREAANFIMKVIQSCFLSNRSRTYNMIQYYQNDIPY

[14] = target: T3, EKC/KEOPS complex subunit TP53RK (Homo sapiens) (UniProt Q96S44); experiment: Inhibition of PRPK ATP labeling site in human Huh-7 cell lysate at 1 uM by KiNativ Profiling analysis relative to control; type: subcellular
T3 sequence (whole entry): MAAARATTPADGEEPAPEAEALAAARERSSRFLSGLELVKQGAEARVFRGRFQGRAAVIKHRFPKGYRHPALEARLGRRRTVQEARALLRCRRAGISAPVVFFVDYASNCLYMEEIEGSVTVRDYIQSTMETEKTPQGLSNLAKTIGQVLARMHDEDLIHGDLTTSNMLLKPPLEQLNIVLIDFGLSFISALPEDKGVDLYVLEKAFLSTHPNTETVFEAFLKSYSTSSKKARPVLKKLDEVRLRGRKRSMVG

Compound: CCN1CCN(Cc2ccc(NC(=O)c3ccc(C)c(Oc4ccnc5[nH]ccc45)c3)cc2C(F)(F)F)CC1
- inhibition [1]: 0.7%
- inhibition [2]: 49.8%
- inhibition [3]: inactive
- inhibition [4]: inactive
- inhibition [5]: inactive
- inhibition [6]: 6.8%
- residual activity [7]: 1%

Compound: CCN1CCN(Cc2ccc(NC(=O)c3ccc(C)c(/C=C/c4cnc5[nH]ccc5c4OC)c3)cc2C(F)(F)F)CC1
- residual activity [8]: 100%
- percent of control [9]: 0.75%
- inhibition [10]: 16.5%
- inhibition [11]: 7.3%
- residual activity [12]: 100%

Compound: CNc1cc(Oc2cc(C(=O)Nc3cc(N4CCN(C)CC4)cc(C(F)(F)F)c3)ccc2C)ncn1
- inhibition [13]: 29.8%
- inhibition [14]: -6%
